Measured values from the M2OR odorant receptor database.

How the values were obtained:
Conditions in all cases: stereoisomer not certain
OR52I1 (Homo sapiens) = biological target: T1, OR52I1 (Homo sapiens) (UniProt Q8NGK6)
T1 sequence (whole entry): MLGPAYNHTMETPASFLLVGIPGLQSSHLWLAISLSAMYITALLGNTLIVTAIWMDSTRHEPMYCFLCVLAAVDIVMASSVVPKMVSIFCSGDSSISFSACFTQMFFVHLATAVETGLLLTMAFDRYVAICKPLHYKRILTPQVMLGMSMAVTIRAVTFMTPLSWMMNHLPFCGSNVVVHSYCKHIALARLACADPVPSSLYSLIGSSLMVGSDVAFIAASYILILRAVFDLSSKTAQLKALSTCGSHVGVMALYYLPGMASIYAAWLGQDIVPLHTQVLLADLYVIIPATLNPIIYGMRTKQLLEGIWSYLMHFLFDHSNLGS
Procedure, shortened: (§1)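 Assay methods differ from source to source, frequently being transient luciferase assays in mammalian cell lines. For each receptor–molecule pair, the label responsive (active) applies when the original authors judged the measured signal statistically different from baseline, and non-responsive (inactive) applies otherwise.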

OR52I2 (Homo sapiens) = biological target: T2, OR52I2 (Homo sapiens) (UniProt Q8NH67)
T2 sequence (whole entry): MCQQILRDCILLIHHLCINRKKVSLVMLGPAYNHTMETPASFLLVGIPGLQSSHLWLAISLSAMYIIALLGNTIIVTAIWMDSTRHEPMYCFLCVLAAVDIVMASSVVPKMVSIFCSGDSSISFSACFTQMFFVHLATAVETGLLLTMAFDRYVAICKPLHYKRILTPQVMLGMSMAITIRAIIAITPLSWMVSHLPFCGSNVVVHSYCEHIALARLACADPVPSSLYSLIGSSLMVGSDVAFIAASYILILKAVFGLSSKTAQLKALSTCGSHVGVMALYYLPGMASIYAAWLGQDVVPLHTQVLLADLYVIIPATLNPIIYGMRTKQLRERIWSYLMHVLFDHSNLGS
Procedure, shortened: as §1

OR52J3 (Homo sapiens) = OR52J3 (Homo sapiens) (UniProt Q8NH60)
OR52J3 (Homo sapiens), sequence (Q8NH60 whole entry): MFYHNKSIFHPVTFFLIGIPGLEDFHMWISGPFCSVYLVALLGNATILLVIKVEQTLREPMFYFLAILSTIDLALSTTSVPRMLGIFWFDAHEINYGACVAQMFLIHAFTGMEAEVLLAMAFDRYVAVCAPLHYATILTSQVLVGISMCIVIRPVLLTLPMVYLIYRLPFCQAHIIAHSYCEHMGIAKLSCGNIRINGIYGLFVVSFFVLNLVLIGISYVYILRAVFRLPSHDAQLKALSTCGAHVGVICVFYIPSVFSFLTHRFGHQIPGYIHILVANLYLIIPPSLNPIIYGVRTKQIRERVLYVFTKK
Procedure, shortened: as §1

OR52K1 (Homo sapiens) = biological target: T3, OR52K1 (Homo sapiens) (UniProt Q8NGK4)
T3 sequence (whole entry): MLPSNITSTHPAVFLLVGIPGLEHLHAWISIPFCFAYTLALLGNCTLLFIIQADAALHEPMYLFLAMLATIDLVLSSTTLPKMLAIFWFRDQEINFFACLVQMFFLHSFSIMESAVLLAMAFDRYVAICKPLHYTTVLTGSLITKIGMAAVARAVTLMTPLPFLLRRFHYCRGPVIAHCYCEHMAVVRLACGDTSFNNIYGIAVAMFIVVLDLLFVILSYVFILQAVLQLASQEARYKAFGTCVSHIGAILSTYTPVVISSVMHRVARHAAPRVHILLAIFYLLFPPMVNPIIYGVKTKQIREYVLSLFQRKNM
Procedure, shortened: as §1

OR52K2 (Homo sapiens) = biological target: T4, OR52K2 (Homo sapiens) (UniProt Q8NGK3)
T4 sequence (whole entry): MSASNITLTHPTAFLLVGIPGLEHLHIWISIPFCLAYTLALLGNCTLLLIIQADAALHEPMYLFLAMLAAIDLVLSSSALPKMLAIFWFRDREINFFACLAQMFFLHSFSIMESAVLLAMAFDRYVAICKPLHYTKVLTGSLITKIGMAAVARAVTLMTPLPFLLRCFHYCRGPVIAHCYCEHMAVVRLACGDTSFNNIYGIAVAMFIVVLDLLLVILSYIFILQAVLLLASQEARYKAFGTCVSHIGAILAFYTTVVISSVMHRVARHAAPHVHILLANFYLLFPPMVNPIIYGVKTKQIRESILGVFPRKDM
Procedure, shortened: as §1

OR52L1 (Homo sapiens) = biological target: T5, OR52L1 (Homo sapiens) (UniProt Q8NGH7)
T5 sequence (whole entry): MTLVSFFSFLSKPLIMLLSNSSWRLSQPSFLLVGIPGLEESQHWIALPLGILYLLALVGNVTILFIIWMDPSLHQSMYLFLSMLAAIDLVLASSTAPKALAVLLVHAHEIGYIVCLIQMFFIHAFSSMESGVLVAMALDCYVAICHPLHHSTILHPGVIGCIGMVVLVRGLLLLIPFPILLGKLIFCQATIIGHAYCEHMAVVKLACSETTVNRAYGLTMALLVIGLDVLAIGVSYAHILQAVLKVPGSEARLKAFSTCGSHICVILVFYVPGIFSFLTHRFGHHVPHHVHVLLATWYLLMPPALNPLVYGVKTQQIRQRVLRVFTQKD
Procedure, shortened: as §1

OR52M1 (Homo sapiens) = biological target: T6, OR52M1 (Homo sapiens) (UniProt Q8NGK5)
T6 sequence (whole entry): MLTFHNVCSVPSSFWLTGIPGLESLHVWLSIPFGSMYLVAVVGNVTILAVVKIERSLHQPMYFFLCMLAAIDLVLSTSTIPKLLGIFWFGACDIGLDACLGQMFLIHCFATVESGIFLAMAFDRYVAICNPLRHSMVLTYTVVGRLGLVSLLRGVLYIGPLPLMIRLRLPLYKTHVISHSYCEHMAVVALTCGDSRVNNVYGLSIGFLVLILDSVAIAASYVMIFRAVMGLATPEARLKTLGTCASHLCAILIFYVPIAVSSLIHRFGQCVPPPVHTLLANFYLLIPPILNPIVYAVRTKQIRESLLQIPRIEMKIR
Procedure, shortened: as §1

OR52N1 (Homo sapiens) = biological target: T7, OR52N1 (Homo sapiens) (UniProt Q8NH53)
T7 sequence (whole entry): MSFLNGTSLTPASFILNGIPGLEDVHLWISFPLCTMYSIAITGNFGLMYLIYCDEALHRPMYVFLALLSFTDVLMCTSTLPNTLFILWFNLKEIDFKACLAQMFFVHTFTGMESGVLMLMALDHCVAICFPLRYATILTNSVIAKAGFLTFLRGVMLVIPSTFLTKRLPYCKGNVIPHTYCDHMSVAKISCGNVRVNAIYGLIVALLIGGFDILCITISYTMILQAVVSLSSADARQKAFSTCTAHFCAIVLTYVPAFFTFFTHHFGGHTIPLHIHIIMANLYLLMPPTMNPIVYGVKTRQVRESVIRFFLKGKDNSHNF
Procedure, shortened: as §1

OR52N2 (Homo sapiens) = biological target: T8, OR52N2 (Homo sapiens) (UniProt Q8NGI0)
T8 sequence (whole entry): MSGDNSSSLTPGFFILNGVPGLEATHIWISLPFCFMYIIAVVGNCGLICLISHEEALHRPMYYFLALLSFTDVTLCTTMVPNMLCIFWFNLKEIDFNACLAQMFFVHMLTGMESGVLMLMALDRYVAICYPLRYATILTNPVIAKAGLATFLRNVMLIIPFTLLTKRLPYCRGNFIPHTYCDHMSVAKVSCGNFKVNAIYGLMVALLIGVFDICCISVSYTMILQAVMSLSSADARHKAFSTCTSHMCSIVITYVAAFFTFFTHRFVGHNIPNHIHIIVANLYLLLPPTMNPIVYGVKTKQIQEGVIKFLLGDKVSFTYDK
Procedure, shortened: as §1

OR52N4 (Homo sapiens) = biological target: T9, OR52N4 (Homo sapiens) (UniProt Q8NGI2)
T9 sequence (whole entry): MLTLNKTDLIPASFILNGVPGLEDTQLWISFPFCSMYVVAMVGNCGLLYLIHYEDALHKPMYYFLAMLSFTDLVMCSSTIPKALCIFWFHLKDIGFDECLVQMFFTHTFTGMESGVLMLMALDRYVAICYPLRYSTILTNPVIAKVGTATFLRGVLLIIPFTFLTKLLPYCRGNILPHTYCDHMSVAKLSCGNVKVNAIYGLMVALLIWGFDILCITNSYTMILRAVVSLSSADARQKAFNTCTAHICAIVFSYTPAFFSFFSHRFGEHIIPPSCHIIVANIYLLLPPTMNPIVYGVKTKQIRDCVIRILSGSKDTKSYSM
Procedure, shortened: as §1

OR52N5 (Homo sapiens) = biological target: T10, OR52N5 (Homo sapiens) (UniProt Q8NH56)
T10 sequence (whole entry): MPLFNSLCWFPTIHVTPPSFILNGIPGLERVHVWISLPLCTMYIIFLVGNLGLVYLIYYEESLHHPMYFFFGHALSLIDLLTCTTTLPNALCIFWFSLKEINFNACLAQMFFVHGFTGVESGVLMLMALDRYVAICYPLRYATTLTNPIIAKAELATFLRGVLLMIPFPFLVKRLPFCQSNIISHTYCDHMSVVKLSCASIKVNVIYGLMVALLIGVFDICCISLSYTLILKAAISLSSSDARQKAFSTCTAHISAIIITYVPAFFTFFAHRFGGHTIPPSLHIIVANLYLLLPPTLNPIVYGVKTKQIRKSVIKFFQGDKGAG
Procedure, shortened: as §1

OR52R1 (Homo sapiens) = biological target: T11, OR52R1 (Homo sapiens) (UniProt Q8NGF1)
T11 sequence (whole entry): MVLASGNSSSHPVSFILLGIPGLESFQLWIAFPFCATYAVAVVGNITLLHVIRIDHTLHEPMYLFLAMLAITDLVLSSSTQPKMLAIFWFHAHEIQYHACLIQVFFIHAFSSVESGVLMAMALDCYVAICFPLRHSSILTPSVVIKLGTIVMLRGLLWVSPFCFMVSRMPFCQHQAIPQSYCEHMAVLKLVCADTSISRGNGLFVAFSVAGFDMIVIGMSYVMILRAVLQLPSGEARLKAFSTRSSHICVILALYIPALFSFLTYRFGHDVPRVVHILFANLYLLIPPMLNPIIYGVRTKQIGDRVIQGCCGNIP
Procedure, shortened: as §1

OR52W1 (Homo sapiens) = biological target: T12, OR52W1 (Homo sapiens) (UniProt Q6IF63)
T12 sequence (whole entry): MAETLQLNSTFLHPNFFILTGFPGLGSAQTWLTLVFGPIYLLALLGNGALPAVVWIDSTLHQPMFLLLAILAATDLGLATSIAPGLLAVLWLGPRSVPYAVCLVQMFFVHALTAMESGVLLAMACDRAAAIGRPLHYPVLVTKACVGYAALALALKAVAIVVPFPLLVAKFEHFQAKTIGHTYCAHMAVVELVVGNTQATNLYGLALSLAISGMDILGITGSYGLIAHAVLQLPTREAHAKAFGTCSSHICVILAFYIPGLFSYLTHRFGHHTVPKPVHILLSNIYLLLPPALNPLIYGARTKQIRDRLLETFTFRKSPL
Procedure, shortened: as §1

OR56A1 (Homo sapiens) = biological target: T13, OR56A1 (Homo sapiens) (UniProt Q8NGH5)
T13 sequence (whole entry): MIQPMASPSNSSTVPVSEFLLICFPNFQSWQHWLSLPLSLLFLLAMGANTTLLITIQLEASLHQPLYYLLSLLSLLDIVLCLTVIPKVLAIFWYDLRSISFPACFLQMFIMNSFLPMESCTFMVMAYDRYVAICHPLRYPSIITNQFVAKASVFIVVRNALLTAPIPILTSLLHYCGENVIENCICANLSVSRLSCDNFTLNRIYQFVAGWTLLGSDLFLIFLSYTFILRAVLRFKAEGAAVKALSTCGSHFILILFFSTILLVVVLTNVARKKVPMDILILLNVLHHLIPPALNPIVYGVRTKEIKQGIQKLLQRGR
Procedure, shortened: as §1

OR56A3 (Homo sapiens) = biological target: T14, OR56A3 (Homo sapiens) (UniProt Q8NH54)
T14 sequence (whole entry): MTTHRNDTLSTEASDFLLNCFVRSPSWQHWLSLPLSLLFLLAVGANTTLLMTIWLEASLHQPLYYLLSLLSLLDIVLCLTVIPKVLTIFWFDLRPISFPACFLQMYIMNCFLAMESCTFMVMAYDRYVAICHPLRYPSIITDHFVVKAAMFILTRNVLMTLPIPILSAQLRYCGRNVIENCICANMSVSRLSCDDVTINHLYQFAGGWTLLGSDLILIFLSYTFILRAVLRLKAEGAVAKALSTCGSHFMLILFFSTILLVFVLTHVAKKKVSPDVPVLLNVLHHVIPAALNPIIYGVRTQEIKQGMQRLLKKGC
Procedure, shortened: as §1

OR56A4 (Homo sapiens) = biological target: T15, OR56A4 (Homo sapiens) (UniProt Q8NGH8)
T15 sequence (whole entry): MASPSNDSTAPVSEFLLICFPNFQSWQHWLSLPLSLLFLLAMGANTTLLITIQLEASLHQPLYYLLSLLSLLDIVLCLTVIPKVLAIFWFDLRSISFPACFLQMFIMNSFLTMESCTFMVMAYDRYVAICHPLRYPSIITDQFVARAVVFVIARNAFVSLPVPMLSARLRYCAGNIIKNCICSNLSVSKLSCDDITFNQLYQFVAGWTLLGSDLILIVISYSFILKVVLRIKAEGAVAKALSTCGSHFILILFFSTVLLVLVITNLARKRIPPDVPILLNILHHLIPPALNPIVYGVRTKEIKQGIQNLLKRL
Procedure, shortened: as §1

OR56A5 (Homo sapiens) = biological target: T16, OR56A5 (Homo sapiens) (UniProt P0C7T3)
T16 sequence (whole entry): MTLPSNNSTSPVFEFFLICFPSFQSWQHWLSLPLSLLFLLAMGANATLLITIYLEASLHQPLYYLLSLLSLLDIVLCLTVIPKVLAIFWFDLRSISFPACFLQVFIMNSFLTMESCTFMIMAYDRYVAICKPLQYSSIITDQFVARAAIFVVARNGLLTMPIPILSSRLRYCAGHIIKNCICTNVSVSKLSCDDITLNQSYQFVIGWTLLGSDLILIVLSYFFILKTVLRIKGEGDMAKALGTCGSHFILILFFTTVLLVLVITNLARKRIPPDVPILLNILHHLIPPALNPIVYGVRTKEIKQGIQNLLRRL
Procedure, shortened: as §1

OR56B1 (Homo sapiens) = biological target: T17, OR56B1 (Homo sapiens) (UniProt Q8NGI3)
T17 sequence (whole entry): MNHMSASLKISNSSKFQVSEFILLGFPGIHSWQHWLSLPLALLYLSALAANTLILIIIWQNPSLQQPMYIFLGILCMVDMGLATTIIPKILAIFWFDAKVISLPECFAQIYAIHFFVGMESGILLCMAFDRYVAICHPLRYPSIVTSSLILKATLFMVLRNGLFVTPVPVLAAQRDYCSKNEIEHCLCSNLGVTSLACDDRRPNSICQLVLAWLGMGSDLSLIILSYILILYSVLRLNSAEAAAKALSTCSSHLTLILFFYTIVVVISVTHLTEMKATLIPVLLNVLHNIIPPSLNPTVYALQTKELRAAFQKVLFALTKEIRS
Procedure, shortened: as §1

Measured: odorant receptor agonist call

CCCCCC(S)C(C)CO (stereo not drawn)
inactive: all assays above
